Measurements reported in ChEMBL document CHEMBL1123038, “Potential neuroleptic agents. 3. Chemistry and antidopaminergic properties of substituted 6-methoxysalicylamides” (J Med Chem, 1985).

Tests used:
Type in all cases: functional
Conditions in all cases: ip
Rattus norvegicus [1] = assay: Compound was evaluated in vivo its antagonist activity against apomorphine induced behavioral syndrome such as Stereotypy in rat after intraperitoneal administration; activity value ranges from 0.74-0.87
Outline: (§1)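 Male Sprague-Dawley rats (275–325 g) got compound ip (saline, or acetic acid/distilled water vehicle) 60 min ahead of sc apomorphine 1 mg/kg given into the neck. Stereotypy strength was scored 5, 20, 40 and 60 min after apomorphine. […] It was computed by Theil's method with Sen tie correction, using 5–6+ dose levels and 6–8 animals per dose.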

Rattus norvegicus [2] = assay: Compound was evaluated in vivo for antagonist activity against apomorphine induced behavioral syndrome such as Hyperactivity in rat after intraperitoneal administration; activity value ranges from 0.14-0.18
Rattus norvegicus [3] = assay: Compound was evaluated in vivo its antagonist activity against apomorphine induced behavioral syndrome such as Stereotypy in rat after intraperitoneal administration; activity value ranges from 0.89-1.02; outline: as §1
Rattus norvegicus [4] = assay: Compound was evaluated in vivo for antagonist activity against apomorphine induced behavioral syndrome such as Hyperactivity in rat after intraperitoneal administration; activity value ranges from 1.15-1.26
Rattus norvegicus [5] = assay: Compound was evaluated in vivo for antagonist activity against apomorphine induced behavioral syndrome such as Hyperactivity in rat after intraperitoneal administration; activity value ranges from 0.11-0.13
Outline: (§2)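 Male Sprague-Dawley rats (275–325 g) received test compound ip (in saline, or acetic acid plus distilled water) 60 min before apomorphine 1 mg/kg sc into the neck. Behaviour was scored at 5, 20, 40 and 60 min after apomorphine.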

Rattus norvegicus [6] = assay: Compound was evaluated in vivo its antagonist activity against apomorphine induced behavioral syndrome such as Stereotypy in rat after intraperitoneal administration; activity value ranges from 0.24-0.25; outline: as §1
Rattus norvegicus [7] = assay: Compound was evaluated in vivo its antagonist activity against apomorphine induced behavioral syndrome such as Stereotypy in rat after intraperitoneal administration; activity value ranges from 0.65-0.66; outline: as §1
Rattus norvegicus [8] = assay: Compound was evaluated in vivo for antagonist activity against apomorphine induced behavioral syndrome such as Hyperactivity in rat after intraperitoneal administration; activity value ranges from 0.42-0.43
Rattus norvegicus [9] = assay: Compound was evaluated in vivo its antagonist activity against apomorphine induced behavioral syndrome such as Stereotypy in rat after intraperitoneal administration; activity value ranges from 2.0-2.0; outline: as §1
Rattus norvegicus [10] = assay: Compound was evaluated in vivo for antagonist activity against apomorphine induced behavioral syndrome such as Hyperactivity in rat after intraperitoneal administration; activity value ranges from 1.07-1.15
Rattus norvegicus [11] = assay: Compound was evaluated in vivo its antagonist activity against apomorphine induced behavioral syndrome such as Stereotypy in rat after intraperitoneal administration; activity value ranges from 6.5-6.8; outline: as §1
Rattus norvegicus [12] = assay: Compound was evaluated in vivo for antagonist activity against apomorphine induced behavioral syndrome such as Hyperactivity in rat after intraperitoneal administration; activity value ranges from 6.0-6.2
Rattus norvegicus [13] = assay: Compound was evaluated in vivo for antagonist activity against apomorphine induced behavioral syndrome such as Hyperactivity in rat after intraperitoneal administration; activity value ranges from 0.19-0.20
Rattus norvegicus [14] = assay: Compound was evaluated in vivo its antagonist activity against apomorphine induced behavioral syndrome such as Stereotypy in rat after intraperitoneal administration activity value ranges from 0.81-0.95; outline: as §1
Rattus norvegicus [15] = assay: Compound was evaluated in vivo for antagonist activity against apomorphine induced behavioral syndrome such as Hyperactivity in rat after intraperitoneal administration; activity value ranges from 5.2-6.9
Rattus norvegicus [16] = assay: Compound was evaluated in vivo its antagonist activity against apomorphine induced behavioral syndrome such as Stereotypy in rat after intraperitoneal administration; activity value ranges from 15.1-15.8; outline: as §1
Rattus norvegicus [17] = assay: Compound was evaluated in vivo for antagonist activity against apomorphine induced behavioral syndrome such as Hyperactivity in rat after intraperitoneal administration; activity value ranges from 2.7-3.8
Rattus norvegicus [18] = assay: Compound was evaluated in vivo for antagonist activity against apomorphine induced behavioral syndrome such as Hyperactivity in rat after intraperitoneal administration; activity value ranges from 0.65-0.85
Rattus norvegicus [19] = assay: Compound was evaluated in vivo its antagonist activity against apomorphine induced behavioral syndrome such as Stereotypy in rat after intraperitoneal administration; activity value ranges from 2.4-2.7; outline: as §1
Rattus norvegicus [20] = assay: Compound was evaluated in vivo its antagonist activity against apomorphine induced behavioral syndrome such as Stereotypy in rat after intraperitoneal administration; activity value ranges from 1.8-2.2; outline: as §1
Rattus norvegicus [21] = assay: Compound was evaluated in vivo for antagonist activity against apomorphine induced behavioral syndrome such as Hyperactivity in rat after intraperitoneal administration; activity value ranges from 0.46-0.49
Rattus norvegicus [22] = assay: Compound was evaluated in vivo its antagonist activity against apomorphine induced behavioral syndrome such as Stereotypy in rat after intraperitoneal administration; activity value ranges from 13.8-14.1; outline: as §1
Rattus norvegicus [23] = assay: Compound was evaluated in vivo for antagonist activity against apomorphine induced behavioral syndrome such as Hyperactivity in rat after intraperitoneal administration; activity value ranges from 0.78-1.07
Rattus norvegicus [24] = assay: Compound was evaluated in vivo for antagonist activity against apomorphine induced behavioral syndrome such as Hyperactivity in rat after intraperitoneal administration; activity value ranges from 0.45-0.49
Rattus norvegicus [25] = assay: Compound was evaluated in vivo its antagonist activity against apomorphine induced behavioral syndrome such as Stereotypy in rat after intraperitoneal administration; activity value ranges from 0.56-0.95; outline: as §1
Rattus norvegicus [26] = assay: Compound was evaluated in vivo for antagonist activity against apomorphine induced behavioral syndrome such as Hyperactivity in rat after intraperitoneal administration; activity value ranges from 0.36-0.43
Rattus norvegicus [27] = assay: Compound was evaluated in vivo its antagonist activity against apomorphine induced behavioral syndrome such as Stereotypy in rat after intraperitoneal administration; activity value ranges from 7.6-8.3; outline: as §1
Rattus norvegicus [28] = assay: Compound was evaluated in vivo its antagonist activity against apomorphine induced behavioral syndrome such as Stereotypy in rat after intraperitoneal administration; activity value ranges from 0.30-0.33; outline: as §1
Rattus norvegicus [29] = assay: Compound was evaluated in vivo for antagonist activity against apomorphine induced behavioral syndrome such as Hyperactivity in rat after intraperitoneal administration; activity value ranges from 0.054-0.055
Rattus norvegicus [30] = assay: Compound was evaluated in vivo for antagonist activity against apomorphine induced behavioral syndrome such as Hyperactivity in rat after intraperitoneal administration; activity value ranges from 1.58-1.78
Rattus norvegicus [31] = assay: Compound was evaluated in vivo its antagonist activity against apomorphine induced behavioral syndrome such as Stereotypy in rat after intraperitoneal administration; activity value ranges from 2.82-3.02; outline: as §1
Rattus norvegicus [32] = assay: Compound was evaluated in vivo for antagonist activity against apomorphine induced behavioral syndrome such as Hyperactivity in rat after intraperitoneal administration; activity value ranges from 0.27-0.35; outline: as §2
Rattus norvegicus [33] = assay: Compound was evaluated in vivo its antagonist activity against apomorphine induced behavioral syndrome such as Stereotypy in rat after intraperitoneal administration
Rattus norvegicus [34] = assay: Compound was evaluated in vivo for antagonist activity against apomorphine induced behavioral syndrome such as Hyperactivity in rat after intraperitoneal administration; activity value ranges from 0.11-0.16
Rattus norvegicus [35] = assay: Compound was evaluated in vivo its antagonist activity against apomorphine induced behavioral syndrome such as Stereotypy in rat after intraperitoneal administration; activity value ranges from 0.52-0.55; outline: as §1

CCCc1ccc(OC)c(C(=O)NC[C@@H]2CCCN2CC)c1O
ED50 (Rattus norvegicus [1]): 0.79 µmol/kg | ED50 (Rattus norvegicus [2]): 0.16 µmol/kg

CCN1CCC[C@H]1CNC(=O)c1c(OC)ccc(C)c1O
ED50 (Rattus norvegicus [3]): 0.95 µmol/kg | ED50 (Rattus norvegicus [4]): 1.23 µmol/kg

CCc1ccc(OC)c(C(=O)NC[C@@H]2CCCN2CC)c1O
ED50 (Rattus norvegicus [5]): 0.12 µmol/kg | ED50 (Rattus norvegicus [6]): 0.25 µmol/kg

CCCN1CCC[C@H]1CNC(=O)c1c(OC)ccc(Br)c1O
ED50 (Rattus norvegicus [7]): 0.66 µmol/kg | ED50 (Rattus norvegicus [8]): 0.43 µmol/kg

CCN1CCC[C@H]1CNC(=O)c1c(OC)ccc(I)c1OC
ED50 (Rattus norvegicus [9]): 2.1 µmol/kg | ED50 (Rattus norvegicus [10]): 1.12 µmol/kg

CCN1CCC[C@H]1CNC(=O)c1c(O)ccc(Br)c1OC
ED50 (Rattus norvegicus [11]): 6.6 µmol/kg | ED50 (Rattus norvegicus [12]): 6.2 µmol/kg

CCN1CCC[C@H]1CNC(=O)c1c(OC)ccc(Cl)c1O
ED50 (Rattus norvegicus [13]): 0.2 µmol/kg | ED50 (Rattus norvegicus [14]): 0.87 µmol/kg

CCN1CCC[C@H]1CNC(=O)c1c(OC)ccc(Cl)c1OC
ED50 (Rattus norvegicus [15]): 6.3 µmol/kg

CCCN1CCC[C@H]1CNC(=O)c1c(OC)ccc(Br)c1OC
ED50 (Rattus norvegicus [16]): 15.5 µmol/kg | ED50 (Rattus norvegicus [17]): 3.4 µmol/kg

CCN1CCC[C@H]1CNC(=O)c1c(O)ccc(Cl)c1OC
ED50 (Rattus norvegicus [18]): 0.78 µmol/kg | ED50 (Rattus norvegicus [19]): 2.5 µmol/kg

CCOc1c(Br)ccc(OC)c1C(=O)NC[C@@H]1CCCN1CC
ED50 (Rattus norvegicus [20]): 1.9 µmol/kg | ED50 (Rattus norvegicus [21]): 0.47 µmol/kg

CCc1ccc(OC)c(C(=O)NC[C@@H]2CCCN2CC)c1OC
ED50 (Rattus norvegicus [22]): 14.1 µmol/kg | ED50 (Rattus norvegicus [23]): 0.95 µmol/kg

CCc1ccc(O)c(C(=O)NC[C@@H]2CCCN2CC)c1OC
ED50 (Rattus norvegicus [24]): 0.47 µmol/kg | ED50 (Rattus norvegicus [25]): 0.79 µmol/kg

CCN1CCC[C@H]1CNC(=O)c1c(O)cccc1OC
ED50 (Rattus norvegicus [26]): 0.4 µmol/kg | ED50 (Rattus norvegicus [27]): 7.8 µmol/kg

CCN1CCC[C@H]1CNC(=O)c1c(OC)ccc(Br)c1O (stereo in doubt; 11)
ED50 (Rattus norvegicus [28]): 0.32 µmol/kg | ED50 (Rattus norvegicus [29]): 0.055 µmol/kg

CCN1CCC[C@H]1CNC(=O)c1c(OC)ccc(Br)c1O (stereo in doubt; 26)
ED50 (Rattus norvegicus [30]): 0.055 µmol/kg | ED50 (Rattus norvegicus [31]): 0.32 µmol/kg

O=C(CCCN1CCC(O)(c2ccc(Cl)cc2)CC1)c1ccc(F)cc1 [HALOPERIDOL]
ED50 (Rattus norvegicus [32]): 0.29 µmol/kg | ED50 (Rattus norvegicus [33]): 0.27 µmol/kg

CCN1CCC[C@H]1CNC(=O)c1c(OC)ccc(I)c1O [IOLOPRIDE]
ED50 (Rattus norvegicus [34]): 0.15 µmol/kg | ED50 (Rattus norvegicus [35]): 0.54 µmol/kg
